According to ChEMBL document CHEMBL1124917 (1990):

Key:
Format in all cases: functional, Mus musculus
[1] = test system: P388; experiment: Antitumor activity was determined after intraperitoneal injection on day 1 at a dose of 256 mg/kg following intraperitoneal implant of P388 leukemia cells in CDF1 mice
Method in brief: (§1)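 P388 leukemia carried as ascites in DBA/2 mice; 10⁶ cells implanted ip into female CDF₁ mice (16–20 g), six per dose, 10 as untreated leukemia controls. Single ip dose of freshly prepared aqueous solution 1 day after implant. Daily observation for 30 days; activity taken as median survival time, treated vs untreated groups (% T/C).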

[2] = Average weight change of mice was determined on day 6 after intraperitoneal injection on day 1 at a dose of 256 mg/kg following intraperitoneal implant of P388 leukemia cells in CDF1 mice
Method in brief: (§2)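 Female CDF₁ mice (16–20 g), six per dose, implanted ip with 10⁶ P388 cells kept as ascites in DBA/2 mice. Single ip dose of freshly prepared aqueous solution 1 day post-implant. Body weight change averaged per dose group, read on day 6, in grams.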

[3] = test system: P388; experiment: Antitumor activity was determined after intraperitoneal injection on day 1 at a dose of 200 mg/kg following intraperitoneal implant of P388 leukemia cells in CDF1 mice; method in brief: as §1
[4] = test system: P388; experiment: Average weight change of mice was determined on day 6 after intraperitoneal injection on day 1 at a dose of 200 mg/kg following intraperitoneal implant of P388 leukemia cells in CDF1 mice; method in brief: as §2
[5] = test system: P388; experiment: Antitumor activity was determined after intraperitoneal injection on day 1 at a dose of 100 mg/kg following intraperitoneal implant of P388 leukemia cells in CDF1 mice; method in brief: as §1
[6] = test system: P388; experiment: Average weight change of mice was determined on day 6 after intraperitoneal injection on day 1 at a dose of 100 mg/kg following intraperitoneal implant of P388 leukemia cells in CDF1 mice; method in brief: as §2
[7] = test system: P388; experiment: Average weight change of mice was determined on day 6 after intraperitoneal injection on day 1 at a dose of 64 mg/kg following intraperitoneal implant of P388 leukemia cells in CDF1 mice; method in brief: as §2
[8] = test system: P388; experiment: Antitumor activity was determined after intraperitoneal injection on day 1 at a dose of 128 mg/kg following intraperitoneal implant of P388 leukemia cells in CDF1 mice; method in brief: as §1
[9] = test system: P388; experiment: Antitumor activity was determined after intraperitoneal injection on day 1 at a dose of 64 mg/kg following intraperitoneal implant of P388 leukemia cells in CDF1 mice; method in brief: as §1
[10] = test system: P388; experiment: Average weight change of mice was determined on day 6 after intraperitoneal injection on day 1 at a dose of 32 mg/kg following intraperitoneal implant of P388 leukemia cells in CDF1 mice; method in brief: as §2
[11] = test system: P388; experiment: Average weight change of mice was determined on day 6 after intraperitoneal injection on day 1 at a dose of 128 mg/kg following intraperitoneal implant of P388 leukemia cells in CDF1 mice; method in brief: as §2
[12] = test system: P388; experiment: Antitumor activity which was determined after intraperitoneal injection on day 1 at a dose of 32 mg/kg following intraperitoneal implant of P388 leukemia cells in CDF1 mice; method in brief: as §1
[13] = test system: P388; experiment: Antitumor activity was determined after intraperitoneal injection on day 1 at a dose of 400 mg/kg following intraperitoneal implant of P388 leukemia cells in CDF1 mice; method in brief: as §1
[14] = test system: P388; experiment: Antitumor activity was determined after intraperitoneal injection on day 1 at a dose of 50 mg/kg following intraperitoneal implant of P388 leukemia cells in CDF1 mice; method in brief: as §1
[15] = test system: P388; experiment: Average weight change of mice was determined on day 6 after intraperitoneal injection on day 1 at a dose of 400 mg/kg following intraperitoneal implant of P388 leukemia cells in CDF1 mice; method in brief: as §2
[16] = test system: P388; experiment: Average weight change of mice was determined on day 6 after intraperitoneal injection on day 1 at a dose of 50 mg/kg following intraperitoneal implant of P388 leukemia cells in CDF1 mice; method in brief: as §2

Compound | T/C [1] [%] | AWC [2] [g] | T/C [3] [%] | AWC [4] [g] | T/C [5] [%] | AWC [6] [g] | AWC [7] [g] | T/C [8] [%] | T/C [9] [%] | AWC [11] [g] | other results
CC(=O)O[C@H]1C[C@H](n2cc(C)c(=O)[nH]c2=O)O[C@@H]1COC(=O)NP(=O)(N1CC1(C)C)N1CC1(C)C (stereo not given in full) | 113 | -1.3 |  |  |  |  |  |  |  |  | 
CC(=O)OC[C@H]1O[C@@H](n2cc(C)c(=O)[nH]c2=O)C[C@@H]1OC(=O)NP(=O)(N1CC1(C)C)N1CC1(C)C (stereo not given in full) | 125 | -0.5 |  |  |  |  |  |  |  |  | 
CCOP(=O)(N1CC1(C)C)N1CC1(C)C (stereo not given) |  |  | 433 | -5.2 | 289 | -2.6 |  |  |  |  | 
Cc1cn(C2CC(O)C(CNP(=O)(N3CC3(C)C)N3CC3(C)C)O2)c(=O)[nH]c1=O (stereo not given) | 156 | -0.7 |  |  |  |  | -0.4 | 150 | 150 | -0.8 | AWC [10]: -0.7 g; T/C [12]: 131%
CCOC(=O)NP(=O)(N1CC1(C)C)N1CC1(C)C (stereo not given) [METUREDEPA] |  |  | 231 | -0.2 | 181 | -0.4 |  |  |  |  | T/C [13]: 244%; T/C [14]: 163%; AWC [15]: -1.3 g; AWC [16]: -0.7 g
CC1(C)CN1P(=O)(Nc1ccccc1)N1CC1(C)C (stereo not given) [PHOSPHINIC ANILIDE DERIVATE] | 169 | -0.8 |  |  |  |  | -1.3 | 138 | 144 | -0.7 | 
